According to PMC3578425 (Pharmacological research : the official journal of the …, 2010):
Several values for one entry are separate records, joined by “and”; a condition that tells them apart may be missing. Identical values can stand only once. Entries after “also recorded” stand apart in the source; their conditions may differ. Like-named read-outs stand apart in the source and are kept apart here.

How the values were obtained:
[1] = biological target: P2Y1 receptors on human platelets (Homo sapiens, UniProt P47900); experiment: [125I]MRS2500 binding assay with intact washed human platelets; conditions: for effect on [125I]MRS2500 binding: competing drug up to 100 μM
P2Y1 receptor = conditions: read-out: Kd for the P2Y1 receptor; cited from earlier work
[2] = biological target: P2Y1 receptors on mouse platelets (Mus musculus, UniProt P49650); experiment: [125I]MRS2500 binding assay with intact washed mouse platelets
In short: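 Mouse washed platelets were prepared by differential centrifugation in Tyrode's buffer, pH 7.3, with 0.35% human serum albumin and apyrase (0.02 U/ml), held at 150,000 platelets/μl at 37°C. Platelet suspension (400 μl in 0.5 ml) was incubated 5 min with [125I]MRS2500 at 20°C or 37°C, with or without competitors. Samples were filtered on GF/C, washed five times with ice-cold buffer, and gamma-counted. Nonspecific binding was defined with 10 μM MRS2179.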

[3] = system: platelets isolated from P2Y1(−/−) mice; experiment: [125I]MRS2500 binding to platelets isolated from P2Y1; set-up: species or system mouse
human P2Y1 receptor = human P2Y1 receptor (Homo sapiens, UniProt P47900); type: binding; conditions: for Ki: read-out: Ki, inhibition of [125I]MRS2500 binding, competition curves
[4] = system: membranes from wild-type insect cells (empty vector-infected Sf9); experiment: [125I]MRS2500 binding to membranes from empty vector-infected; conditions: wide range of membrane concentrations; nonspecific defined with 30 μM 2MeSADP
[5] = wild-type mouse platelets, 10 μM competitor
[6] = P2Y1 receptor-expressing Sf9 membranes
[7] = read-out: Ki, inhibition of [125I]MRS2500 binding, human platelets, competition
[8] = human platelets, 37°C, data not shown
[9] = approximately 0.3 nM [125I]MRS2500, 300 ng membranes, data not shown

P2Y1 receptors on human platelets, sequence (P47900 whole entry): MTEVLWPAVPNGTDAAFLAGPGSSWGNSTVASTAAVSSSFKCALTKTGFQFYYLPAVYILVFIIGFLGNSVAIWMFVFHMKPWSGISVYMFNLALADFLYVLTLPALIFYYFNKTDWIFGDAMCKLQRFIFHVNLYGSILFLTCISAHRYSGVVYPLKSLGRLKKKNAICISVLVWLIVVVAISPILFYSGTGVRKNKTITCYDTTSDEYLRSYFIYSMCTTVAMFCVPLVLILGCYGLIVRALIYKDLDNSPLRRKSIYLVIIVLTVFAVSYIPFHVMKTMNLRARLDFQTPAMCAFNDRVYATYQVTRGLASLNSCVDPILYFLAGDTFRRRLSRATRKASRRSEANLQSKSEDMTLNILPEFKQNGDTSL
human P2Y1 receptor, sequence (P47900 whole entry): as above
P2Y1 receptors on mouse platelets, sequence (P49650 whole entry): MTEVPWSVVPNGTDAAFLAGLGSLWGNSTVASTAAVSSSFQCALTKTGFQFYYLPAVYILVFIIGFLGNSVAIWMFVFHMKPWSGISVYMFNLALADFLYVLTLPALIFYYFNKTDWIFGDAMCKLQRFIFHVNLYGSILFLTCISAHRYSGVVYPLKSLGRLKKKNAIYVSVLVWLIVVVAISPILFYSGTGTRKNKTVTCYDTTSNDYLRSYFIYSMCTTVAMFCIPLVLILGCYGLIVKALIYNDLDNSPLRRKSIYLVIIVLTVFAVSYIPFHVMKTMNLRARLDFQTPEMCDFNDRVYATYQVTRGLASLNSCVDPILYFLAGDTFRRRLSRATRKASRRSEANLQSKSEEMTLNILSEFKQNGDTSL

## CNc1ncnc2c1ncn2[C@H]1C[C@H](OP(=O)(O)O)[C@@H](COP(=O)(O)O)O1 [MRS2179]
[1]
  Ki: 0.0725 ± 0.017 µM
P2Y1 receptor
  Kd: ~0.1 µM
[2]; [5]
  effect on [125I]MRS2500 binding: inhibited

## CSc1nc(N)c2ncn([C@@H]3O[C@H](COP(=O)(O)OP(=O)(O)O)[C@@H](O)[C@H]3O)c2n1 [2MeSADP, 2-methylthio-adenosine 5′-diphosphate, reference compound]
[3]; high concentration of competitor
  effect on residual [125I]MRS2500 binding: not inhibited
[2]; [5]
  effect on [125I]MRS2500 binding: inhibited

## Nc1ncnc2c1ncn2[C@@H]1O[C@H](COP(=O)(O)OP(O)(O)=S)[C@@H](O)[C@H]1O [ADP!S, reference compound]
Human P2Y1 receptor; [6]
  Ki: 1.75 ± 0.75 µM

## Nc1ncnc2c1ncn2[C@@H]1O[C@H](COP(=O)(O)CP(=O)(O)OP(=O)(O)O)[C@@H](O)[C@H]1O [!!MeATP, reference compound]
[1]; human platelets
  effect on [125I]MRS2500 binding: Little effect

## CNc1nc(I)nc2c1ncn2[C@H]1C[C@H](OP(=O)(O)O)[C@]2(COP(=O)(O)O)C[C@H]12 [MRS2500, 2-iodo-N^6-methyl-(N)-methanocarba-2′-deoxyadenosine 3′,5′-bisphosphate]
[1]; [7]
  Ki: 0.0012 ± 0.00015 µM

## CNc1nc(I)nc2c1ncn2[C@H]1C[C@H](OP(=O)(O)O)[C@]2(COP(=O)(O)O)C[C@H]12 [[^125I]MRS2500, 2-iodo-N^6-methyl-(N)-methanocarba-2′-deoxyadenosine-3′,5′-bisphosphate]
[1]; human platelets, 20°C, data not shown
  Bmax (binding sites): 147 sites/platelet
[1]; human platelets, 37°C
  Bmax: 151 sites/platelet and 151 ± 1 sites/platelet
[1]; [8]
  time binding was stable: at least 15 min
  time to apparent steady state binding: 60 to 90 s
[1]; intact washed platelets (human or mouse), 20°C or 37°C
  time to steady state binding: ≤ 5 min
[1]; read-out: Kd, saturation binding of [125I]MRS2500, human platelets, 37°C
  Kd: 0.00061 µM
[3]
  specific binding of [125I]MRS2500: not observed
Human P2Y1 receptor; [9]
  time steady-state binding was maintained: at least 40 min
  time to steady state binding: ≤ 20 min
Human P2Y1 receptor; read-out: Kd, saturation binding of [125I]MRS2500, P2Y1 receptor-expressing Sf9 membranes, 4°C, one-site binding
  Kd: 0.0011 ± 0.0003 µM
Human P2Y1 receptor; saturation binding of [125I]MRS2500
  Bmax for P2Y1 receptor expression in Sf9 cells: 13.3 ± 2.2 pmol/mg membrane protein
[2]; mouse platelets, 20°C, data not shown
  Bmax: 253 sites/platelet
[2]; read-out: Kd, saturation binding of [125I]MRS2500, mouse platelets, 20°C, data not shown
  Kd: 0.0005 µM
[2]; wild-type mouse platelets, 37°C
  Bmax: 229 sites/platelet and 229 ± 23 sites/platelet
[4]
  specific binding of radioligand: did not specifically bind; also recorded: no specific binding

## CSCCNc1nc(SCCC(F)(F)F)nc2c1ncn2[C@@H]1O[C@H](COP(=O)(O)OP(=O)(O)C(Cl)(Cl)P(=O)(O)O)[C@@H](O)[C@H]1O [ARC-69931MX, [dichloro-[[[(2R,3S,4R,5R)-3,4-dihydroxy-5-[6-(2-methylsulfanylethylamino)-2-(3,3,3-trifluoropropylsulfanyl)purin-9-yl]oxolan-2-yl]methoxy-hydroxyphosphoryl]oxy-hydroxyphosphoryl]methyl]phosphonic acid, reference compound]
[1]; human platelets
  effect on [125I]MRS2500 binding: Little effect
[2]; [5]
  effect on [125I]MRS2500 binding: no effect

## CSc1nc(N)c2ncn([C@H]3[C@H](O)[C@H](O)[C@@]4(COP(=O)(O)OP(=O)(O)O)C[C@H]34)c2n1 [MRS2365, (1′S,2′R,3′S,4′R,5′S)-4-[(6-amino-2-methylthio-9H-purin-9-yl)-1-diphosphoryloxymethyl]bicyclo[3.1.0]hexane-2,3-diol]
[2]; [5]
  effect on [125I]MRS2500 binding: inhibited

## O=c1ccn([C@@H]2O[C@H](COP(=O)(O)OP(=O)(O)OP(=O)(O)O)[C@@H](O)[C@H]2O)c(=O)[nH]1 [UTP, reference compound]
Human P2Y1 receptor; concentrations up to 30 μM
  effect on [125I]MRS2500 binding: no effect

## CNc1nc(Cl)nc2c1ncn2[C@H]1C[C@H](OP(=O)(O)O)[C@]2(COP(=O)(O)O)C[C@H]12 [MRS2279, 2-chloro-N^6-methyl-(N)-methanocarba-2′-deoxyadenosine-3′,5′-bisphosphate]
P2Y1 receptor
  Kd: ~0.01 µM

## Nc1ncnc2c1ncn2[C@@H]1O[C@H](COP(=O)(O)OP(=O)(O)O)[C@@H](O)[C@H]1O [ADP, reference compound]
[1]; [7]
  Ki: 15.4 ± 9 µM
Human P2Y1 receptor; [6]
  Ki: 0.625 ± 0.037 µM
[2]; wild-type mouse platelets, 100 μM competitor
  effect on [125I]MRS2500 binding: inhibited
